From PubChem
This is a sample that favours compounds with a hit; in the whole collection about 2.5% have one here.
TDP2 absorb: TDP2 (human) inhibition, absorbance primary screen; inhibition, % at 12.8 µM; recombinant TDP2, T5PNP hydrolysis, p-nitrophenol absorbance 415 nm; actives 0.34% (n = 370,000);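 active = inhibition above the mean of all tested compounds plus 3 SD, set per campaign, cut at about 25% in these data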;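 also: 0% = DMSO with enzyme and 100% = buffer with substrate but no TDP2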
Target sequence (O95551 whole entry, looked up): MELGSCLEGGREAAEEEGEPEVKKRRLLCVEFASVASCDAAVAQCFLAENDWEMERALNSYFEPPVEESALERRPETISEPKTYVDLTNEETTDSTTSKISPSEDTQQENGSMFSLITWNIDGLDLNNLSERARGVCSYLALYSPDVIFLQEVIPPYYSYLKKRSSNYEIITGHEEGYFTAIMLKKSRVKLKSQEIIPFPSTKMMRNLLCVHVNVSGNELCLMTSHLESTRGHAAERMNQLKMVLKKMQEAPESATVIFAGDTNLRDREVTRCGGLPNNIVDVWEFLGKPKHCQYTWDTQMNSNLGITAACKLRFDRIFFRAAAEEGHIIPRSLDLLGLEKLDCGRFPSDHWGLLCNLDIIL
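Test system: human TDP2 enzyme; Input: 120 nM TDP2 per well; Buffer or medium: Mg2+-containing Tris-HCl buffer, pH 7.5; Reagent: 5 mM T5PNP; Dosing: 12.8 µM single point, 1% DMSO; Incubation: reaction 2 h, 37 °C; Detection: p-Nitrophenol epi absorbance; Read-out: % inhibition relative to enzyme-containing and enzyme-free wells; Replicates: single well per compound.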
Fh CTSL1 inh: blocks F. hepatica cathepsin L1 in PFM18AAP counter-screen. recombinant F. hepatica cathepsin L1, Z-Leu-Arg-MCA fluorescence. inhibition, % at 5.96 µM. actives 0.49% (n = 300,000). AID 1906;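 active = inhibition above the mean of all tested compounds plus 3 SD, set per screening campaign, cut at about 17% in these data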;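 also: 0% = plate median of test compound wells and 100% = 1 µM Z-Phe-Ala-diazomethylketone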
GSTO1 counter: blocks human GSTO1 in RBBP9 counter-screen; P78417; recombinant GSTO1, activity-based probe fluorescence polarization; inhibition, % at 5.96 µM; actives 1.1% (n = 300,000); AID 1974;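 active = inhibition above the campaign mean inhibition plus 3 SD, cut at about 35% in these data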;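 also: 0% = GSTO1-1 with DMSO and 100% = wells lacking GSTO1-1 enzyme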
Target sequence (P78417 whole entry, looked up): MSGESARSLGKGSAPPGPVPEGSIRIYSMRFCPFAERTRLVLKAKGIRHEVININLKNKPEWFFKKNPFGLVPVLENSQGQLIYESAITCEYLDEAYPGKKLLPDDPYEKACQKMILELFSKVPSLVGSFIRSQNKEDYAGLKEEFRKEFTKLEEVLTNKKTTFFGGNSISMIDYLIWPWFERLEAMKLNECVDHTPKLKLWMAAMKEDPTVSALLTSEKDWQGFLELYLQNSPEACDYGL
PRMT1 inh: inhibitors of human PRMT1; recombinant PRMT1, activity-based probe fluorescence polarization; inhibition, % at 2.79 µM; actives 1.3% (n = 370,000); AID 652257; Q99873;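 active = inhibition above about 21% made by adding two undisclosed values, limit read from the data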
PAD4 FP inh: inhibitors of human PAD4 | Q9UM07 | recombinant PAD4, RCA probe fluorescence polarization | inhibition, % at 6.36 µM | actives 0.41% (n = 330,000);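 active = percent inhibition above a cutoff equal to the mean of all tested compounds plus 3 SD, cut at about 15% in these data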;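 also: 0% = PAD4 with RCA probe and DMSO and 100% = probe without PAD4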
PAD4 confirm: PAD4 (human) inhibition, confirmed; inhibition, % at 6.36 µM; shares compounds with PAD4 FP inh; actives 28% (n = 1,200); recombinant PAD4, RCA probe fluorescence polarization;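 active = mean inhibition across replicates above the hit cutoff set by the earlier primary screen, cut at about 15% in these data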;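 also: inhibitors block active-site labeling by the probe so polarization falls; 0% = PAD4 with probe and DMSO and 100% = probe without PAD4 enzyme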
PRMT1 inh conf: PRMT1 (human) inhibition, FP confirmation; shares compounds with PRMT1 inh; recombinant His-PRMT1, activity-based probe fluorescence polarization; inhibition, % at 2.79 µM; actives 42% (n = 3,300);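 active = mean inhibition across replicates above the hit cutoff derived for the earlier primary screen, cut at about 22% in these data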
TDP2 inh conf: confirmation of human TDP2 inhibitors | shares compounds with TDP2 absorb | recombinant human TDP2, absorbance read-out | inhibition, % at 12.8 µM | actives 22% (n = 1,100); in the data active = inhibition above about 25%;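 also: 0% = vehicle with enzyme and 100% = no enzyme buffer only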
* = called active by the depositor; ! = not active in a repeat.

For COc1cccc(-c2nc(CC(=O)O)cs2)c1OC the results were TDP2 absorb 3.2, Fh CTSL1 inh 2.2, GSTO1 counter 8.4, PRMT1 inh 2.0 and PAD4 FP inh -3.9.
COC(=O)[C@]12C[C@H](CC(=O)NCCCN3CCCC3=O)C(=O)N(Cc3cccc4ccccc34)C1=C[C@H](C1CCCC1)O[C@@H]2C was read as TDP2 absorb 1.2 and PRMT1 inh -0.9.
`Fc1ccc(CC2CCN(c3ncnc4sccc34)CC2)cc1` gave TDP2 absorb 6.0 and PRMT1 inh 0.9.
For C/C(=C\C(=O)c1ccccc1)Nc1ccc(N2CCOCC2)cc1 the results were TDP2 absorb 33.4*, Fh CTSL1 inh -3.1, GSTO1 counter 6.1, PRMT1 inh 1.4, PAD4 FP inh 20.1*, PAD4 confirm 6.3 and TDP2 inh conf -5.9.
For Nc1nc(SCC(=O)Nc2cccc([N+](=O)[O-])c2)n[nH]1 the results were TDP2 absorb -4.0, PRMT1 inh -3.0 and PAD4 FP inh -0.9.
Screening O=S(=O)(c1ccc(N2CCOCC2)c(Cl)c1)N1CCOCC1 returned TDP2 absorb 5.8, Fh CTSL1 inh -2.2, GSTO1 counter -0.3, PRMT1 inh -0.4 and PAD4 FP inh 0.1.
For COc1cccc(CNC(=O)CSc2ccc(-c3ccco3)nn2)c1 the results were TDP2 absorb -13.0, Fh CTSL1 inh 5.8, GSTO1 counter 11.4, PRMT1 inh 8.2 and PAD4 FP inh -7.5.
CC(=O)c1ccc(NC(=S)Nc2ccc(N3CCOCC3)cc2)cc1 was read as TDP2 absorb 27.9*, Fh CTSL1 inh 5.3, GSTO1 counter 24.0, PRMT1 inh 12.9, PAD4 FP inh 19.6*, PAD4 confirm 1.6 and TDP2 inh conf 8.0.
`CCOC(=O)Cn1cc(CN2CCS(=O)(=O)N(Cc3ccc(C)cc3)C(C(=O)OC)C2)nn1` (centres undefined) gave TDP2 absorb 2.2 and PRMT1 inh -0.8.
COc1cccc(-c2cc(=O)[nH][nH]2)c1 was read as TDP2 absorb 77.4*, Fh CTSL1 inh 1.1, GSTO1 counter 17.2, PRMT1 inh 4.8, PAD4 FP inh 38.1*, PAD4 confirm -4.8 and TDP2 inh conf 0.0.
For CCOC(=O)CSC(=S)NC(=O)c1ccc(OC)cc1 the results were TDP2 absorb 5.9, Fh CTSL1 inh 2.5, GSTO1 counter 1.6, PRMT1 inh 27.3*, PAD4 FP inh 5.3 and PRMT1 inh conf 99.8*.
`OCc1ccccc1SSc1ccccc1CO` gave TDP2 absorb -4.5, Fh CTSL1 inh -5.8, GSTO1 counter 20.8, PRMT1 inh 106.0*, PAD4 FP inh 47.9* and PAD4 confirm 41.5*.
Screening CCn1c(Cc2cccs2)nnc1SCC(=O)Nc1ccccc1-c1ccccc1 returned TDP2 absorb 2.5 and PRMT1 inh -6.7.
For Cc1n[nH]c(C)c1N1C(=O)c2cccc3c(N4CCCCCC4)ccc(c23)C1=O the results were TDP2 absorb -2.6, Fh CTSL1 inh -1.6, GSTO1 counter 13.2, PRMT1 inh 99.7*, PAD4 FP inh 38.2*, PAD4 confirm 26.7* and PRMT1 inh conf 88.3*.
Screening O=C(NC1CCCCN(Cc2ccc(Cl)cc2)C1=O)c1cccs1 (centres undefined) returned TDP2 absorb -3.3 and PRMT1 inh 4.5.
`O=C1C=CC(=O)N1c1ccc2ccccc2c1` gave TDP2 absorb -4.3, PRMT1 inh 69.9* and PRMT1 inh conf 90.2*.
Cc1cc(Br)cc(C=Nc2ccc(N3CCOCC3)cc2)c1O was read as TDP2 absorb 34.1*, Fh CTSL1 inh -3.9, GSTO1 counter 6.8, PRMT1 inh -0.1, PAD4 FP inh 19.1*, PAD4 confirm 0.8 and TDP2 inh conf -8.0.
`COc1cccc2c1C(=O)c1c(O)c3c(c(O)c1C2=O)CC(O)(C(=O)CO)CC3OC1CC(N(C)C)C(O)C(C)O1` (centres undefined) gave TDP2 absorb -0.1, PRMT1 inh 192.9* and PRMT1 inh conf 148.1*.
`CCN(c1ccccc1)c1cc2ccccc2c(=O)[nH]1` gave TDP2 absorb 27.6*, Fh CTSL1 inh 51.3*, GSTO1 counter 29.1, PRMT1 inh 2.2, PAD4 FP inh 16.0*, PAD4 confirm -2.4 and TDP2 inh conf 76.3*.
`COC(=O)c1ccc(N2C(=O)CC(N(C)CCc3ccc(OC)c(OC)c3)C2=O)cc1` (centres undefined) gave TDP2 absorb 0.7, Fh CTSL1 inh -2.0, GSTO1 counter 8.6, PRMT1 inh 8.9 and PAD4 FP inh 0.9.
`C[C@H](O)[C@@H]1CN2CCc3c([nH]c4c(-c5ccc6c(c5)OCO6)cccc34)[C@@H]2C[C@@H]1N(C)C(=O)c1ccccc1F` gave TDP2 absorb -2.3 and PRMT1 inh 0.9.
For CCOc1ccc(CCNC(=O)c2ccccn2)cc1OCC the results were TDP2 absorb 6.7 and PRMT1 inh -3.4.
For CC(C)N1Cc2nnn(Cc3ccccc3)c2-c2ccccc2S1(=O)=O the results were TDP2 absorb -10.5 and PRMT1 inh -1.9.
For COc1ccc(/C=N/Nc2nnc(C)n2N)cc1OC(C)=O the results were TDP2 absorb 42.4*, Fh CTSL1 inh -0.1, GSTO1 counter 30.5, PRMT1 inh 4.4, PAD4 FP inh 44.6*, PAD4 confirm 4.5 and TDP2 inh conf 9.2.
For Cc1nn(-c2ccccc2)c2c1C(c1ccccc1)C(C#N)=C(N)O2 (centres undefined) the results were TDP2 absorb 40.4*, Fh CTSL1 inh -1.0, GSTO1 counter 37.1*, PRMT1 inh -1.1, PAD4 FP inh 61.3*, PAD4 confirm 13.5 and TDP2 inh conf 11.4.
`COc1ccc(CN(C(=O)c2ccco2)c2ccccc2)cc1` gave TDP2 absorb -2.1, Fh CTSL1 inh -2.0, GSTO1 counter 4.0, PRMT1 inh -1.4 and PAD4 FP inh 2.2.
For CC1=NN(c2ccccc2)C(=O)/C1=C\c1ccc(Br)s1 the results were TDP2 absorb 52.1*, Fh CTSL1 inh -3.7, GSTO1 counter 16.2, PRMT1 inh 1.8, PAD4 FP inh 16.4*, PAD4 confirm -1.9 and TDP2 inh conf 27.6*.
COC(CNC(=O)[C@H](Cc1ccccc1)NCC(=O)NC1CCCCC1)OC was read as TDP2 absorb -3.5 and PRMT1 inh -0.6.
`Cn1c(=O)c2[nH]c(SCC(=O)N3CCN(c4cccc(C(F)(F)F)c4)CC3)nc2n(C)c1=O` gave TDP2 absorb 10.1 and PRMT1 inh 1.0.
